Data taken from ChEMBL document CHEMBL2062366, “Synthesis and biological evaluation of purpurealidin E-derived marine sponge metabolites: aplysamine-2, aplyzanzine A, and suberedamines A and B” (2012).
In brackets after ≈: the same amount, converted by molar mass. Activity calls are given as the source filed them. The rule behind the calls is not given here.

Experiments:
Type in all cases: functional
Bacillus subtilis = test: Antibacterial activity against Bacillus subtilis NCTC 9372 after 24 hrs; conditions: NCTC 9372, 24 h
In short: (§1)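 Agar dilution in Isosensitest agar at final compound levels of 128–1 μg/mL, from 10 mg/mL DMSO stocks. Solvent-only control plates covered the same DMSO range. Strains were pre-grown overnight on Columbia agar at 37 °C and multipoint-inoculated at 10 000 cfu/spot. Plates were read after 24 h at 37 °C. MIC was taken as the lowest concentration giving no visible growth, with tests repeated on a separate occasion.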

Staphylococcus aureus [1] = test: Antibacterial activity against methicillin-resistant Staphylococcus aureus NCTC 11939 after 24 hrs; conditions: NCTC 11939, 24 h
In short: (§2)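 Agar dilution on Isosensitest agar with final 128−1 μg/mL compound from DMSO solution; DMSO-only control plates. Strains pre-grown overnight on Columbia agar at 37 °C, suspended in sterile water, diluted to give 10 000 cfu per spot. Incubated 37 °C, 24 h. MIC = lowest concentration completely inhibiting visible growth; repeated on a separate occasion.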

[2] = tested on: Staphylococcus epidermidis; test: Antibacterial activity against Staphylococcus epidermidis NCTC 11047 after 24 hrs; conditions: NCTC 11047, 24 h; in short: as §1
Listeria monocytogenes = test: Antibacterial activity against Listeria monocytogenes NCTC 11994 after 24 hrs; conditions: NCTC 11994, 24 h; in short: as §1
[3] = tested on: Mycobacterium tuberculosis; test: Antimycobacterial activity against Mycobacterium tuberculosis H37Rv after 2 weeks by spot culture growth inhibition assay
In short: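 H37Rv grown as standing culture in 7H9 + 10% ADC + 0.05% Tween-80 to McFarland 1, checked for contamination on blood agar. Culture diluted to 10³ cfu/mL; 10 μL spotted onto 7H10 agar + 10% OADC with compound, 37 °C, 2 weeks. Controls: DMSO (negative), isoniazid (positive). MIC = lowest concentration with no growth.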

Streptococcus pyogenes = test: Antibacterial activity against Streptococcus pyogenes NCTC 8306 after 24 hrs; conditions: NCTC 8306, 24 h; in short: as §1
Enterococcus faecium = test: Antibacterial activity against Enterococcus faecium NCTC 7171 after 24 hrs; conditions: NCTC 7171, 24 h; in short: as §1
Staphylococcus aureus [4] = test: Antibacterial activity against Staphylococcus aureus NCTC 6571 after 24 hrs; conditions: NCTC 6571, 24 h; in short: as §2
Enterococcus faecalis = test: Antibacterial activity against Enterococcus faecalis NCTC 775 after 24 hrs; conditions: NCTC 775, 24 h; in short: as §1
Escherichia coli = test: Antibacterial activity against Escherichia coli NCTC 10418 after 24 hrs; conditions: NCTC 10418, 24 h; in short: as §1
K562 = test: Growth inhibition of human K562 cells after 48 hrs by sulforhodamine B assay; conditions: K562, 48 h, pooled result: one value given for 6 cell lines, strains, targets or settings
In short: (§3)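 Run at the NCI Developmental Therapeutics Program under the standard DTP NCI60 protocol. Total cell protein was measured by sulforhodamine B staining at time 0 and after 48 h exposure. GI50, the concentration giving a 50% reduction of growth, was estimated from dose–response curves.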

[5] = Growth inhibition of human NCI60 cells after 48 hrs by sulforhodamine B assay; conditions: NCI60, 48 h; in short: as §3
Nakaseomyces glabratus = test: Antifungal activity against Candida glabrata NCPF 9725 after 24 hrs; conditions: NCPF 9725, 24 h; in short: as §1
Candida albicans = test: Antifungal activity against Candida albicans ATCC 90028 after 24 hrs; conditions: ATCC 90028, 24 h; in short: as §1

Row | Compound | MIC (Bacillus subtilis) [µg/mL] | MIC (Staphylococcus aureus [1]) [µg/mL] | MIC [2] [µg/mL] | MIC (Listeria monocytogenes) [µg/mL] | MIC ([3]; 336 h) [µg/mL] | MIC (Streptococcus pyogenes) [µg/mL] | MIC (Enterococcus faecium) [µg/mL] | MIC (Staphylococcus aureus [4]) [µg/mL] | also measured
1 | COc1ccc(C/C(=N\O)C(=O)NCCc2cc(Br)c(OCCCN(C)C)c(Br)c2)cc1Br | 32 (≈ 49.2 µM) | 64 (≈ 98.4 µM) | 64 (≈ 98.4 µM) | 64 (≈ 98.4 µM) | 25 (≈ 38.4 µM) | 32 (≈ 49.2 µM) | 64 (≈ 98.4 µM) | 32 (≈ 49.2 µM) | MIC (Enterococcus faecalis): 64 µg/mL (≈ 98.4 µM)
2 | CNC(Cc1cc(Br)c(OC)c(Br)c1)C(=O)NCCCOc1c(Br)cc(CCN(C)C)cc1Br.Cl (centres undefined) [ANOMOIAN A] | 32 | 64 | 64 | 64 | 25 | 64 | 64 | 64 | MIC (Escherichia coli): 64 µg/mL
3 | CN[C@@H](Cc1cc(Br)c(OC)c(Br)c1)C(=O)NCCc1cc(Br)c(OCCCN(C)C)c(Br)c1 | – | – | – | – | – | – | – | – | GI50 (K562; read-out: GI50): 2.17 µM; GI50 (K562; read-out: pGI50 (converted)): 4.79 µM
4 | CN[C@@H](Cc1ccc(OC)c(Br)c1)C(=O)NCCc1cc(Br)c(OCCCN(C)C)c(Br)c1 [SUBEREDAMINE B] | – | – | – | – | 40 (≈ 61.5 µM) | – | – | – | GI50 ([5]; read-out: GI50): 5.47 µM; GI50 ([5]; read-out: pGI50 (converted)): 4.79 µM
5 | CN(C)CCCOc1c(Br)cc(CCN)cc1Br | – | – | – | – | – | – | – | – | MIC [3]: inactive
6 | COc1ccc(C[C@H](N)C(=O)NCCc2cc(Br)c(OCCCN(C)C)c(Br)c2)cc1Br [SUBEREDAMINE A] | 64 (≈ 101 µM) | – | 64 (≈ 101 µM) | – | 50 (≈ 78.6 µM) | – | – | – | –
7 | COc1c(Br)cc(C[C@@H](C(=O)NCCc2cc(Br)c(OCCCN(C)C)c(Br)c2)N(C)C)cc1Br [APLYZANZINE A] | 16 (≈ 21.5 µM) | 32 (≈ 43.1 µM) | 16 (≈ 21.5 µM) | 32 (≈ 43.1 µM) | 25 (≈ 33.6 µM) | 16 (≈ 21.5 µM) | 32 (≈ 43.1 µM) | 32 (≈ 43.1 µM) | MIC (Escherichia coli): 32 µg/mL (≈ 43.1 µM); MIC (Nakaseomyces glabratus): 64 µg/mL (≈ 86.1 µM); MIC (Candida albicans): 64 µg/mL (≈ 86.1 µM); MIC (Enterococcus faecalis): 32 µg/mL (≈ 43.1 µM)
